# Laboratory results as given in ChEMBL document CHEMBL1124476, “1-(2-aminoethyl)-6-aryl-4H- [1,2,4]triazolo[4,3-a][1,4]benzodiazepines with diuretic and natriuretic activity” (J Med Chem, 1989).
# What was measured:
# [1] = Diuretic activity at 40 mg/kg (screening dose-105.3 umol/kg) in […] in a one stage experiment; T/C = urine vol of treated rats / urine vol of control rats; assay type: functional
# Procedure, shortened: (§1)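 40 mg/kg given by gavage in 25 mL/kg 0.9% saline with 0.5% (carboxymethyl)cellulose. Four rats per agent, two per metabolism cage; 20 controls; 5 h urine. T/C = treated/control urine volume. Stage-1 T/C of 1.66 or more leads to stage 2; product T/C1·T/C2 of 3.34 or more counts as active.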
# [2] = Diuretic activity at 40 mg/kg (screening dose-103.9 umol/kg) in […] in a one stage experiment; T/C = urine vol of treated rats / urine vol of control rats; assay type: functional; procedure, shortened: as §1
# [3] = Diuretic activity at 40 mg/kg (screening dose-77.5 umol/kg) in […] in a one stage experiment; T/C = urine vol of treated rats / urine vol of control rats; assay type: functional; procedure, shortened: as §1
# [4] = Diuretic activity at 40 mg/kg (screening dose-82.5 umol/kg) in […] in a one stage experiment; T/C = urine vol of treated rats / urine vol of control rats; assay type: functional; procedure, shortened: as §1
# Rattus norvegicus [5] = species on record: Rattus norvegicus; assay: […]; assay type: ADME, organism-based, Urine; set-up: dose 1 mg/kg, route oral; conditions: in vivo, po, 1 mg/kg
# Procedure, shortened: (§2)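 Dose-response test in male Sprague-Dawley rats of about 160 g, fasted 24 h, with water withheld 1½ h before and during the test. Each rat got a single gavage of 25 mL/kg 0.9% saline with 0.5% carboxymethylcellulose carrying the agent (0.3–100 mg/kg range). Rats were housed two per metabolism cage, and urine was collected for 5 h. Mean urine volume (mL) was compared with controls (P < 0.05).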
# Rattus norvegicus [6] = assay: Mean excretion of sodium in conscious rats at a dose of 30 mg/kg given orally; assay type: ADME, organism-based; set-up: dose 30 mg/kg, route oral; conditions: in vivo, po
# Procedure, shortened: (§3)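 Male Sprague-Dawley rats, about 160 g, fasted 24 h and water withheld 1 1/2 h beforehand; food and water withheld during the test. Dosing by gavage with 25 mL/kg 0.9% saline containing 0.5% (carboxymethyl)cellulose, agent dissolved or suspended. Three cages of two rats each per dose, held in metabolism cages. Urine collected over 5 h. Volume given in mL, Na+ in mequiv. Significance versus control at P < 0.05.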
# Rattus norvegicus [7] = assay: Mean excretion of […] in conscious rats at a dose of 1.0 mg/kg given orally; assay type: ADME, organism-based; set-up: dose 1 mg/kg, route oral; conditions: in vivo, po; procedure, shortened: as §3
# Rattus norvegicus [8] = assay: Mean excretion of potassium in conscious rats at a dose of 10 mg/kg given orally; assay type: ADME, organism-based; set-up: dose 10 mg/kg, route oral; conditions: in vivo, po
# Procedure, shortened: (§4)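 Secondary dose-response in male Sprague-Dawley rats (~160 g), fasted and hydrated as in the primary screen. Oral gavage at 0.3-100 mg/kg in 25 mL/kg saline/0.5% CMC, three cages of two rats per dose. Urine collected 5 h; Na, K, Cl, HCO3 measured. Values are mean excretion (mequiv), compared with controls at P < 0.05.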
# Rattus norvegicus [9] = assay: Mean excretion of potassium in conscious rats at a dose of 1.0 mg/kg given orally; assay type: ADME, organism-based; set-up: dose 1 mg/kg, route oral; conditions: in vivo, po; procedure, shortened: as §4
# Rattus norvegicus [10] = assay: Mean excretion of chloride in conscious rats at a dose of 100 mg/kg given orally; assay type: ADME, organism-based; set-up: dose 100 mg/kg, route oral; conditions: in vivo, po; procedure, shortened: as §4
# Rattus norvegicus [11] = assay: Mean excretion of chloride in conscious rats at a dose of 10 mg/kg given orally; assay type: ADME, organism-based; set-up: dose 10 mg/kg, route oral; conditions: in vivo, po; procedure, shortened: as §4
# Rattus norvegicus [12] = assay: Mean excretion of chloride in conscious rats at a dose of 3.0 mg/kg given orally; assay type: ADME, organism-based; set-up: dose 3 mg/kg, route oral; conditions: in vivo, po; procedure, shortened: as §4
# Rattus norvegicus [13] = assay: Mean excretion of chloride in conscious rats at a dose of 1.0 mg/kg given orally; assay type: ADME, organism-based; set-up: dose 1 mg/kg, route oral; conditions: in vivo, po; procedure, shortened: as §4
# Rattus norvegicus [14] = assay: Mean excretion of Cl- in conscious rats at a dose of 0.3 mg/kg given orally; assay type: ADME, organism-based, Urine; set-up: dose 0.3 mg/kg, route oral; conditions: in vivo, po; procedure, shortened: as §2
# Rattus norvegicus [15] = assay: Mean excretion of chloride in conscious rats at a dose of 30 mg/kg given orally; assay type: ADME, organism-based; set-up: dose 30 mg/kg, route oral; conditions: in vivo, po; procedure, shortened: as §4
# Rattus norvegicus [16] = assay: Mean excretion of potassium in conscious rats at a dose of 3.0 mg/kg given orally; assay type: ADME, organism-based; set-up: dose 3 mg/kg, route oral; conditions: in vivo, po; procedure, shortened: as §4
# [17] = Diuretic activity at 40 mg/kg (screening dose-87.7 umol/kg) in […] in a one stage experiment; T/C = urine vol of treated rats / urine vol of control rats; assay type: functional; procedure, shortened: as §1
# Rattus norvegicus [18] = species on record: Rattus norvegicus; assay: […]; assay type: ADME, organism-based, Urine; set-up: dose 0.3 mg/kg, route oral; conditions: in vivo, po, 0.3 mg/kg; procedure, shortened: as §2
# Rattus norvegicus [19] = assay: Mean excretion of sodium in conscious rats at a dose of 0.3 mg/kg given orally; assay type: ADME, organism-based; set-up: dose 0.3 mg/kg, route oral; conditions: in vivo, po; procedure, shortened: as §3
# Rattus norvegicus [20] = assay: Mean excretion of sodium in conscious rats at a dose of 10 mg/kg given orally; assay type: ADME, organism-based; set-up: dose 10 mg/kg, route oral; conditions: in vivo, po; procedure, shortened: as §3
# Rattus norvegicus [21] = assay: Mean excretion of potassium in conscious rats at a dose of 30 mg/kg given orally; assay type: ADME, organism-based; set-up: dose 30 mg/kg, route oral; conditions: in vivo, po; procedure, shortened: as §4
# Rattus norvegicus [22] = assay: Mean excretion of potassium in conscious rats at a dose of 0.3 mg/kg given orally; assay type: ADME, organism-based; set-up: dose 0.3 mg/kg, route oral; conditions: in vivo, po; procedure, shortened: as §4
# Rattus norvegicus [23] = species on record: Rattus norvegicus; assay: […]; assay type: ADME, organism-based, Urine; set-up: dose 3 mg/kg, route oral; conditions: in vivo, po, 3 mg/kg; procedure, shortened: as §3
# Rattus norvegicus [24] = assay: Mean excretion of potassium in conscious rats at a dose of 100 mg/kg given orally; assay type: ADME, organism-based; set-up: dose 100 mg/kg, route oral; conditions: in vivo, po; procedure, shortened: as §4
# Rattus norvegicus [25] = species on record: Rattus norvegicus; assay: […]; assay type: ADME, organism-based, Urine; set-up: dose 30 mg/kg, route oral; conditions: in vivo, po, 30 mg/kg; procedure, shortened: as §3
# Rattus norvegicus [26] = species on record: Rattus norvegicus; assay: […]; assay type: ADME, organism-based, Urine; set-up: dose 100 mg/kg, route oral; conditions: in vivo, po, 100 mg/kg; procedure, shortened: as §3
# Rattus norvegicus [27] = assay: Mean excretion of sodium in conscious rats at a dose of 100 mg/kg given orally; assay type: ADME, organism-based; set-up: dose 100 mg/kg, route oral; conditions: in vivo, po; procedure, shortened: as §3
# [28] = Diuretic activity at 40 mg/kg (screening dose 87.7 umol/kg) in […] in a two stage experiment; T/C1.2 = urine vol of treated rats / urine vol of control rats; assay type: functional; procedure, shortened: as §1
# Rattus norvegicus [29] = assay: Mean excretion of sodium in conscious rats at a dose of 3.0 mg/kg given orally; assay type: ADME, organism-based; set-up: dose 3 mg/kg, route oral; conditions: in vivo, po; procedure, shortened: as §3
# Rattus norvegicus [30] = species on record: Rattus norvegicus; assay: […]; assay type: ADME, organism-based, Urine; set-up: dose 10 mg/kg, route oral; conditions: in vivo, po, 10 mg/kg; procedure, shortened: as §3
# [31] = Diuretic activity at 40 mg/kg (screening dose-61.3 umol/kg) in […] in a one stage experiment; T/C = urine vol of treated rats / urine vol of control rats; assay type: functional; procedure, shortened: as §1
smiles,measurement,setting,value
CC(CN(C)C)c1nnc2n1-c1ccc(Cl)cc1C(c1ccccc1)=NC2 (stereo unspecified),T/C 1,[1],1.25
Clc1ccc2c(c1)C(c1ccccc1)=NCc1nnc(Cc3ccccc3)n1-2,T/C 1,[2],0.96
Clc1ccc2c(c1)C(c1ccccc1)=NCc1nnc(C(CN3CCOCC3)c3ccccc3)n1-2 (stereo unspecified),T/C 1,[3],1.46
COC(CN(C)C)c1nnc2n1-c1ccc(Cl)cc1C(c1ccccc1)=NC2 (stereo unspecified),T/C 1,[4],1.32
CC1N=C(c2ccccc2)c2cc(Cl)ccc2-n2c1nnc2C(CN(C)C)c1ccccc1 (stereo unspecified),Mean urine volume,Rattus norvegicus [5],4.39 mL
same,Mean excretion of Na+,Rattus norvegicus [6],1.65 m equiv
same,Mean excretion of Na+,Rattus norvegicus [7],0.82 m equiv
same,Mean excretion of K+,Rattus norvegicus [8],0.22 m equiv
same,Mean excretion of K+,Rattus norvegicus [9],0.19 m equiv
same,Mean excretion of Cl-,Rattus norvegicus [10],1.9 m equiv
same,Mean excretion of Cl-,Rattus norvegicus [11],1.33 m equiv
same,Mean excretion of Cl-,Rattus norvegicus [12],0.91 m equiv
same,Mean excretion of Cl-,Rattus norvegicus [13],0.86 m equiv
same,Mean excretion of Cl-,Rattus norvegicus [14],0.82 m equiv
same,Mean excretion of Cl-,Rattus norvegicus [15],1.64 m equiv
same,Mean excretion of K+,Rattus norvegicus [16],0.24 m equiv
same,T/C 1,[17],3.05
same,Mean urine volume,Rattus norvegicus [18],3.97 mL
same,Mean excretion of Na+,Rattus norvegicus [19],0.74 m equiv
same,Mean excretion of Na+,Rattus norvegicus [20],1.33 m equiv
same,Mean excretion of K+,Rattus norvegicus [21],0.24 m equiv
same,Mean excretion of K+,Rattus norvegicus [22],0.24 m equiv
same,Mean urine volume,Rattus norvegicus [23],4.96 mL
same,Mean excretion of K+,Rattus norvegicus [24],0.21 m equiv
same,Mean urine volume,Rattus norvegicus [25],9.56 mL
same,Mean urine volume,Rattus norvegicus [26],10.66 mL
same,Mean excretion of Na+,Rattus norvegicus [27],2.04 m equiv
same,T/C 1.2,[28],7.05
same,Mean excretion of Na+,Rattus norvegicus [29],0.86 m equiv
same,Mean urine volume,Rattus norvegicus [30],7.53 mL
CN1CCN(CC(c2ccccc2)c2nnc3n2-c2ccc(Cl)cc2C(c2ccccc2)=NC3)CC1.I (stereo unspecified),T/C 1,[31],1.02
